HCT116 bCat-KO: beta-catenin-lacking colon tumor cell growth suppression | HCT116 beta-catenin knockout viability, CellTiter-Glo, 60 h; active compounds read low | viability, % at 10 µM | actives 1.5% (n = 140,000) | AID 818;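 active = viability at or under a set limit, the compound median less 4 SD, cut at about 6% in these data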;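 also: 0% = Hyamine 1622 control at 20 µM and 100% = untreated cell control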
PTEN del growth: suppresses growth of cells with PTEN deletion | HCT116 PTEN-null viability, CellTiter-Glo, 60 h; active compounds read low | viability, % at 10 µM | actives 1.2% (n = 140,000);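 active = viability at or below a set limit, 4 SD under the median of all tested compounds, cut at about 3.7% in these data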;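 also: PTEN knockout HCT116 line with beta catenin targeted HCT116 as companion control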
Lmaj promast: reduces viability of Leishmania major promastigotes. resazurin fluorescence viability. inhibition, % at 10 µM. actives 9% (n = 200,000); in the data active = inhibition above about 50%;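 also: promastigotes grown with compound for 44 hours at 28 °C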
Autophagy HCS: modulators of autophagy; MEF GFP-LC3 puncta imaging; test concentration mostly 10 µM; calls only at 10 µM (by protocol); actives 0.98% (n = 190,000); AID 463193;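 active = percentage of spot-positive cells more than 3 SD above its plate mean, without a fluorescence outlier flag or 80% toxicity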;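 also: spot-positive cell cutoff set from DMSO-treated cells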
Dynein transport: blocks dynein driven cargo transport along microtubules | 3617.4 mouse cells, GR-EGFP nuclear translocation imaging; test concentration mostly 20 µM; stimulated with dexamethasone, 1 µM; active compounds read low | z-score, hits read low | actives 0.47% (n = 220,000) | AID 1381;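 active = plate z-score of nuclear minus cytoplasmic receptor signal below a set negative limit, without overly bright fluorescence or cell loss, cut at about -3.5 in these data, passing the limit was not always enough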;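 also: z-score of nuclear minus cytoplasmic ring GR-EGFP intensity difference per well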
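Buffer or medium: tet-free, stripped-serum medium; Also added: dexamethasone, 1.0 µM final; Technique: high-content fluorescence imaging after fixation; Times: 48 h induction, 1 h compound, 30 min dex at 37 °C; Read-out: per-cell GR-EGFP intensity, nucleus versus surrounding cytoplasmic ring, well-averaged.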
Numbers without * were called inactive; i = inactive; . = not tested or not shown; + = active, no number. In the library only some 9.2% were active in any assay of this set; here they are far more common.

SMILES | HCT116 bCat-KO | PTEN del growth | Lmaj promast | Autophagy HCS | Dynein transport
COc1ccc(CN(Cc2cccn2C)C(=O)c2cc3cc(OC)ccc3[nH]2)cc1 | . | . | . | . | -0.89
CN(CC(O)Cn1cnc2c1c(=O)n(C)c(=O)n2C)c1ccccc1 (stereo not given) | . | . | -5 | + | -0.41
Cc1ccc(-n2cc(CNC(C)c3cnn(C)c3C)c(-c3ccc(F)cc3)n2)cc1 (stereo not given) | . | . | 32 | i | 0.42
Cc1ccc(/C=C/C(=O)c2ccccc(=O)c2O)c(C)c1 | 4.2* | 6 | 81* | i | -1.2
O=C1C(Cl)=C(N2CCN(Cc3ccccc3)CC2)C(=O)N1Cc1ccccc1 | 80 | 74 | 92* | i | -1.6
Fc1ccccc1N1CCN(Cc2cnc(Cl)s2)CC1 | . | . | 0 | i | 2.6
FC(F)(F)c1nc2ccccc2n2c(-c3ccc(Cl)cc3Cl)nnc12 | 89 | 88 | 8 | i | -0.36
CCN(CC)S(=O)(=O)c1cc(C(=O)NC2CCCCC2)ccc1C | 87 | 81 | 4 | i | -0.51
COC(=O)C(CCSC)NC(=O)C12CC3CC(CC(C3)C1)C2 (stereo not given) | 94 | 103 | 95* | i | -0.52
O=C(NC(=S)N1CCN(c2ccc(F)cc2)CC1)C12CC3CC(CC(C3)C1)C2 | 91 | 87 | 80* | i | -0.13
O=C(Cc1ccc(Cl)cc1)N/N=C/c1ccncc1 | . | . | -1 | i | -0.32
NS(=O)(=O)c1ccc(CNC(=O)c2scc3c2CCCC3)cc1 | . | . | 10 | i | -0.72
Cc1ccccc1OCC(=O)N/N=C/c1cc2ccccc2nc1Cl | 15 | 20 | -3 | i | -0.01
Cc1ccc(NC(=O)c2ccc3c(c2)S(=O)(=O)c2ccccc2C3=O)cc1S(=O)(=O)N1CCOCC1 | . | . | . | . | -1.5
O=C1CCC([N+](=O)[O-])C(c2ccc(Cl)c([N+](=O)[O-])c2)N1 (stereo not given) | . | . | 6 | i | -0.58
CCOC(=O)CNc1c(-c2ccc(OC)cc2)nc2ccc(Cl)cn12 | 86 | 85 | 6 | i | -0.075
O=C(CSc1nnc(-c2ccc(S(=O)(=O)N3CCCC3)cc2)o1)NCc1ccco1 | 104 | 103 | 88* | i | 0.73
COc1ccccc1NC(=O)COc1ccc(Br)cc1CNCCCN1CCOCC1 | . | . | 77* | i | -0.34
CC1CCc2cc(F)ccc2N1C(=O)C12CCC(C)(C(=O)O1)C2(C)C (stereo not given) | . | . | 4 | i | 2.5
COc1ccc(OC)c(-c2csc(NC(=O)Cc3cccs3)n2)c1 | . | . | 20 | i | -0.71
CN1C(=C2C(=O)OC(C)(C)OC2=O)Sc2ccccc21 | 87 | 106 | 99* | i | -0.32
O=C(Nc1cc(C(F)(F)F)ccc1-n1cncn1)c1ccc(-c2ccccc2)cc1 | 102 | 94 | 90* | i | -0.53
CCCCc1c(O)nc(SCC(=O)c2ccccc2)n(-c2ccccc2OC)c1=O | . | . | . | . | 0.034
S=C(NC1CCCCCC1)NC1CCCC1 | . | . | 12 | + | -0.82
Fc1ccccc1N1CCN(CC2CC3C=CC2C3)CC1 (stereo not given) | 76 | 81 | 89* | i | -0.2
SMILES | HCT116 bCat-KO | PTEN del growth | Lmaj promast | Autophagy HCS | Dynein transport
CCc1n[nH]c(=S)n1N=C1CCC(C)CC1 (stereo not given) | . | . | -7 | i | 0.12
N=c1n(CCO)c2ccccc2n1CCOc1ccc(Cl)cc1Cl | 1.7* | 1.6* | 98* | i | 0.72
N#CCCn1ncn(-c2ccccc2)c1=S | 101 | 102 | -3 | i | -0.87
Cc1ccn2c(Nc3ccccc3C)c(-c3ccncc3)nc2c1 | 66 | 75 | 86* | i | -0.38
O=[N+]([O-])c1cccc(/C=N/Nc2nc(N3CCOCC3)nc(N3CCOCC3)n2)c1 | 102 | 102 | 73* | i | -0.2
O=C(Nc1cccc(S(=O)(=O)NC2=NCCC2)c1)C1CC(=O)N(c2ccc3c(c2)OCCO3)C1 (stereo not given) | . | . | -2 | i | 2.2
CCNC(=S)NNC(=O)c1cc(-c2cccc(C)c2)nc2ccccc12 | 92 | 83 | 95* | i | 0.25

Assay outcomes from PubChem.
